The full list was thinned out, with hits kept by preference.
GASC1 inh = KDM4C (human) demethylase inhibition | Q9H3R0 | AID 720574 | GST-KDM4C 2-372, H3K9me3 peptide, LANCE TR-FRET | 96,000 tested, 0.15% active | inhibition, % at 12.5 µM;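 active means mean replicate inhibition above about 25%, with at least 55% of replicates also reaching it, limit read from the data, passing the limit was not always enough; inconclusive means only one of those two conditions met; inactive means neither condition met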
Target sequence (Q9H3R0 2-372 limits assumed): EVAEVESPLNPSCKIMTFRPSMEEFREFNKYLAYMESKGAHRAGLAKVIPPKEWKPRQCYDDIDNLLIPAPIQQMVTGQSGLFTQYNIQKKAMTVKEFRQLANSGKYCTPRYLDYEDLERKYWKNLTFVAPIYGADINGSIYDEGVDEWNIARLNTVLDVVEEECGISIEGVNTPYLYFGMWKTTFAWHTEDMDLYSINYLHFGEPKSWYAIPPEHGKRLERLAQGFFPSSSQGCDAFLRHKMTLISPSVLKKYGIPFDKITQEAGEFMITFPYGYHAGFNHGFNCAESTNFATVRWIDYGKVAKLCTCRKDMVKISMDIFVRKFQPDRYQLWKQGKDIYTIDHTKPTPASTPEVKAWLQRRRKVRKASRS
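material = GST-tagged GASC-1 (JMJD2C) catalytic fragment, aa 2-372 | amount = enzyme final amount 10 nM | medium = HEPES buffer, pH 7.5, plus ascorbate | also added = H3K9me3 peptide substrate, Fe(II), 2-oxoglutarate | dosing = single dose | times = 30 min demethylation and 1 h detection at room temperature | detection = LANCE TR-FRET | read-out basis = Fall in 671/618 emission ratio as inhibition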
IDH1 mut inh = IDH1 R132H (human) inhibition | O75874 | IDH1 R132H reductase, diaphorase/resazurin fluorescence, 60 min | inhibition, % at 10 µM | 70,000 tested, 0.18% active; in the data active means inhibition above about 34%; inconclusive means no clear call, values can overlap the other calls; inactive means below about 11%;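 further: 0% = DMSO and 100% = no enzyme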
Pf Dd2 inh = P. falciparum Dd2 growth inhibition | activity change, % at 10 µM | SYBR Green, 72 h; stronger effect = lower value | 94,000 tested, 2.3% active | AID 1159554; in the data active means activity change below about -80%; inconclusive means no clear call, values can overlap the other calls
* marks the source's active call; other numbers are inactive results; u = inconclusive; x = not tested or not shown.

SMILES	GASC1 inh	IDH1 mut inh	Pf Dd2 inh
COc1ccc2c3c(n(C)c2c1)[C@H](CO)N(C(=O)C1CCCC1)CC31CN(C(=O)CC2CC2)C1	0.1	x	-85.1*
COc1ccc2c3c([nH]c2c1)[C@H](CO)N(C(=O)CN(C)C)CC31CN(CC2CCCC2)C1	-1.3	x	-77.1
O=C(CN1C(=O)c2ccccc2S1(=O)=O)Nc1ccccc1Cl	x	-0.4	x
COc1ccc2c3c(n(C)c2c1)[C@@H](CO)N(C(=O)CN(C)C)CC31CCN(C(=O)CN(C)C)CC1	0.4	x	13.8
CS(=O)(=O)Nc1ccc2c(c1)[C@H]1C[C@@H](CC(=O)NCc3ccc(Oc4ccccc4)cc3)O[C@@H](CO)[C@H]1O2	-0.4	-0.2	22.5
C[C@@H]1CN([C@H](C)CO)C(=O)c2cc(N(C)C)ccc2O[C@@H](C)CCCCO[C@H]1CN(C)C(=O)Nc1cccc2ccccc12	x	0.8	x
C[C@@H]1CCCCO[C@@H](CN(C)C(=O)Nc2ccc3c(c2)OCO3)[C@@H](C)CN([C@@H](C)CO)C(=O)c2cc(NC(=O)CCC(F)(F)F)ccc2O1	0.4	0.3	-61.3
C[C@@H]1CN([C@@H](C)CO)C(=O)c2cc(NC(=O)c3ccccc3)ccc2O[C@@H](C)CCCCO[C@H]1CN(C)S(=O)(=O)c1ccc(Cl)cc1	-0.3	1.0	-84.4*
C[C@@H]1CCCCO[C@@H](CN(C)S(=O)(=O)c2ccc(F)cc2)[C@@H](C)CN([C@@H](C)CO)C(=O)c2cc(NC(=O)C3CCCCC3)ccc2O1	12.0	-3.0	-78.3
COc1ccc(S(=O)(=O)Nc2ccc3c(c2)CC(=O)N([C@H](C)CO)C[C@@H](C)[C@@H](CN(C)Cc2ccc(C(=O)Nc4ccccc4N)cc2)O3)cc1	-1.1	x	-84.5*
COc1ccccc1C#Cc1ccc2c(c1)O[C@H](CN(C)C(C)=O)[C@H](C)CN([C@H](C)CO)S2(=O)=O	2.0	-4.2	-32.4
C[C@@H]1CN([C@@H](C)CO)C(=O)c2cccc(NC(=O)c3ccc(-c4nccs4)cc3)c2O[C@@H]1CN(C)Cc1ccc(C(=O)Nc2ccccc2N)cc1	0.2	x	-94.6*
C[C@H](CO)N1C[C@H](C)[C@H](CN(C)C(=O)Nc2cccc3ccccc23)OCCCC[C@H](C)Oc2ccc(NC(=O)c3ccccc3)cc2C1=O	-0.5	x	-46.0
CC(C)CNC[C@@H]1[C@@H](c2ccccc2)[C@@H](CO)N1Cc1ccc(F)cc1	-0.2	x	-91.1*
CC=Cc1ccc2n(c1=O)C[C@@H]1[C@@H](CO)[C@H](C(=O)N3CCCCC3)N(Cc3ccccc3)[C@H]21 (mixture of isomers)	2.5	x	-38.3
C[C@@H]1CN([C@H](C)CO)C(=O)c2cc(NC(=O)NC3CCCCC3)ccc2O[C@@H](C)CCCCO[C@H]1CN(C)Cc1ccc(C(F)(F)F)cc1	-1.7	x	-93.7*
COCC(=O)N(C)C[C@H]1Oc2ncc(C#CC3(O)CCCC3)cc2C(=O)N([C@@H](C)CO)C[C@H]1C	30.9*	12.6	14.3
COc1ccc2c3c([nH]c2c1)[C@@H](CO)N(C(=O)C1CCCC1)CC31CCN(C(=O)c2ccncc2)CC1	-0.2	x	-17.5
C[C@H](CO)N1C[C@H](C)[C@@H](CN(C)Cc2ccc(Oc3ccccc3)cc2)Oc2ccc(NC(=O)Nc3ccc(F)cc3)cc2CC1=O	2.5	2.3	-82.1*
C[C@H](CO)N1C[C@H](C)[C@H](CN(C)S(=O)(=O)c2ccc(C#N)cc2)OCc2ccccc2-c2c(n(C)c3ccccc23)C1=O	-0.1	1.0	-88.4*
C[C@H](CO)N1C[C@H](C)[C@H](CN(C)Cc2ccc3c(c2)OCO3)OCCCC[C@H](C)Oc2ccc(NC(=O)Nc3cccc4ccccc34)cc2C1=O	-2.6	x	1.9
C[C@@H]1CCCCO[C@H](CN(C)C(=O)Nc2cccc3ccccc23)[C@@H](C)CN([C@@H](C)CO)C(=O)c2cc(N(C)C)ccc2O1	-1.5	-3.0	-82.5*
COc1ccc(CN(C)C[C@@H]2Oc3c(NC(=O)C4CC4)cccc3C(=O)N([C@H](C)CO)C[C@H]2C)cc1	-0.1	-0.2	-41.4
COc1ccc(S(=O)(=O)N(C)C[C@@H]2OCCCC[C@@H](C)Oc3ccc(NC(=O)Nc4ccc(F)cc4)cc3C(=O)N([C@@H](C)CO)C[C@@H]2C)cc1	-2.4	x	-81.0*
O=C(NC1CCCCC1)N[C@H]1CC[C@H](CCNS(=O)(=O)c2ccc(Cl)cc2)O[C@@H]1CO	-0.1	-0.3	-37.8
SMILES	GASC1 inh	IDH1 mut inh	Pf Dd2 inh
COc1ccc(NC(=O)Nc2ccc3c(c2)C(=O)N([C@@H](C)CO)C[C@H](C)[C@@H](CN(C)Cc2ccc(Cl)c(Cl)c2)O3)cc1	0.3	1.9	10.4
Cc1ccccc1S(=O)(=O)N1C[C@@H](O)COC[C@H]2O[C@H](CC(=O)N3CCCCC3)CC[C@@H]21	2.3	x	8.8
C[C@@H]1CN([C@H](C)CO)S(=O)(=O)c2ccc(-c3cccc(F)c3)cc2O[C@@H]1CN(C)S(=O)(=O)c1ccc(F)cc1	0.4	x	-0.1
COc1ccc(C#Cc2ccc3c(c2)O[C@@H](CN(C)C(=O)Nc2cccc(OC)c2)[C@@H](C)CN([C@@H](C)CO)S3(=O)=O)cc1	-7.2	x	-89.5*
C[C@@H]1CN([C@H](C)CO)C(=O)Cc2cc(NS(=O)(=O)c3ccc(Cl)cc3)ccc2O[C@@H]1CN(C)S(=O)(=O)c1cn(C)cn1	1.4	x	24.4
CS(=O)(=O)Nc1ccc2c(c1)[C@H]1C[C@H](CC(=O)NCc3ccccn3)O[C@@H](CO)[C@H]1O2	-0.6	-0.1	4.4
COc1ccc2c3c([nH]c2c1)[C@@H](CO)N(C(=O)c1ccccn1)CC31CN(C(=O)C2CCCC2)C1	0.4	x	-19.5
COc1cccc(NC(=O)N(C)C[C@H]2Oc3cc(C#Cc4ccc(F)cc4)ccc3S(=O)(=O)N([C@@H](C)CO)C[C@@H]2C)c1	-4.1	x	-57.0
C[C@]1(CO)CCC[C@]2(C)C3=C(C[C@@H](O)C12)C(=O)OC3 (stereo not given in full)	x	0.3	x
Cc1noc(C)c1S(=O)(=O)N(C)C[C@H]1OCCCC[C@@H](C)Oc2ccc(NC(=O)Nc3ccc(F)cc3)cc2C(=O)N([C@H](C)CO)C[C@@H]1C	-0.2	x	-4.9
Cc1cccc(-c2ccc([C@H]3[C@H]4CN(CCC(F)(F)F)CCCCN4[C@H]3CO)cc2)c1	-1.4	x	-78.0
COc1ccc(S(=O)(=O)Nc2ccc3c(c2)C(=O)N([C@@H](C)CO)C[C@H](C)[C@@H](CN(C)C(=O)Nc2cccc4ccccc24)OCCCC[C@H](C)O3)cc1	-2.8	-1.8	-77.9
C[C@H]1CN([C@@H](C)CO)C(=O)c2cc(C#CCc3ccccc3)cnc2O[C@@H]1CN(C)CC1CCCC1	1.1	-0.5	-87.8*
CCCN(C)C[C@H]1OCCCC[C@H](C)Oc2ccc(NS(=O)(=O)c3cccs3)cc2C(=O)N([C@@H](C)CO)C[C@H]1C	-0.2	0.7	-63.1
C[C@H]1CCCCO[C@@H](CN(C)Cc2ccc(C(F)(F)F)cc2)[C@@H](C)CN([C@@H](C)CO)C(=O)c2cc(NC(=O)NC3CCCCC3)ccc2O1	-2.0	x	-24.6
COc1ccc(NC(=O)Nc2ccc3c(c2)C(=O)N([C@@H](C)CO)C[C@H](C)[C@@H](CN(C)S(=O)(=O)c2c(C)noc2C)OCCCC[C@H](C)O3)cc1	-3.9	2.7	-82.6*
COc1ccc2c3c(n(C)c2c1)[C@@H](CO)N(C(=O)Nc1ccc(F)cc1)CC31CCN(Cc2ccccn2)CC1	1.8	x	-87.6*

Screening results as filed in PubChem.
